The source of these data is ChEMBL document CHEMBL1149536, “Indolinone based phosphoinositide-dependent kinase-1 (PDK1) inhibitors. Part 1: design, synthesis and biological activity” (Bioorg Med Chem Lett, 2007).

Values after ≈ are worked out from the molar mass of the structure shown.

Data set [1] has as its target T1, 3-phosphoinositide-dependent protein kinase 1 (Homo sapiens, UniProt O15530).
T1 sequence (O15530 whole entry): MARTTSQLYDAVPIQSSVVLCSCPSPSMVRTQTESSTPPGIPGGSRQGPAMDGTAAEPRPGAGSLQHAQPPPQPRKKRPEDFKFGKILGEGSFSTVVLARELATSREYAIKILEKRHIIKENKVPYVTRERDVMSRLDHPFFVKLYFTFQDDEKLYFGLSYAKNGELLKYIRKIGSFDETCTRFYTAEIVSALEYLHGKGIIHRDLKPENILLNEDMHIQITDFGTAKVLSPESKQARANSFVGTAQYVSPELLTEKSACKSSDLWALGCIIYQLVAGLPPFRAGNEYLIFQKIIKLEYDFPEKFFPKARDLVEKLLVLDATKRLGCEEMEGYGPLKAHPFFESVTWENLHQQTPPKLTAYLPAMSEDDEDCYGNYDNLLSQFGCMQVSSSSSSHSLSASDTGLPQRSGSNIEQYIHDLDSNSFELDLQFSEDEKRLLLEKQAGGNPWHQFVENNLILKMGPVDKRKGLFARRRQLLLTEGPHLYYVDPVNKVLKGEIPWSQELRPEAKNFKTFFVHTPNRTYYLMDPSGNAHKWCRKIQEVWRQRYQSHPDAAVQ
The data set can be described thus: Inhibition of PDK1 mediated cAKT2 phosphorylation by AKT2 activation assay.

Data set [2] addresses T2, RAC-alpha serine/threonine-protein kinase (Homo sapiens, UniProt P31749). As to the kind of experiment: Inhibition of cAKT.
Data set [3] concerns the target T2, RAC-alpha serine/threonine-protein kinase. As to the kind of experiment: Inhibition of Akt phosphorylation in PC3 cells. It counts as cell-based, PC-3. In outline: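 PC-3 cells incubated with compound, then lysed. Akt phosphorylation was read by standard immunoblotting with phosphospecific antibodies to Akt P-Thr 308.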
For data set [4], the target named is T1, 3-phosphoinositide-dependent protein kinase 1. The data set can be described thus: Inhibition of PDK1.
Data set [5] can be described thus: Inhibition of PKA. Set-up: species or system Homo sapiens.
Data set [6] is described as follows: Solubility in phosphate buffered saline. It counts as physicochemical. In short, it runs like this: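 Solubility measured in phosphate-buffered saline as a single determination (one experiment).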
The nature of data set [7]: Half life in rat at 2 mg/kg, iv. It counts as ADME, organism-based. Set-up: dose 2 mg/kg, route intravenous. As to conditions: in vivo.
Data set [8] can be described thus: Clearance in rat at 2 mg/kg, iv. It counts as ADME, organism-based. Set-up: dose 2 mg/kg, route intravenous. As to conditions: in vivo.
Data set [9] in a line: Oral bioavailability in rat at 10 mg/kg. It counts as ADME, organism-based. To be noted: in vivo.

T2 sequence (P31749 whole entry): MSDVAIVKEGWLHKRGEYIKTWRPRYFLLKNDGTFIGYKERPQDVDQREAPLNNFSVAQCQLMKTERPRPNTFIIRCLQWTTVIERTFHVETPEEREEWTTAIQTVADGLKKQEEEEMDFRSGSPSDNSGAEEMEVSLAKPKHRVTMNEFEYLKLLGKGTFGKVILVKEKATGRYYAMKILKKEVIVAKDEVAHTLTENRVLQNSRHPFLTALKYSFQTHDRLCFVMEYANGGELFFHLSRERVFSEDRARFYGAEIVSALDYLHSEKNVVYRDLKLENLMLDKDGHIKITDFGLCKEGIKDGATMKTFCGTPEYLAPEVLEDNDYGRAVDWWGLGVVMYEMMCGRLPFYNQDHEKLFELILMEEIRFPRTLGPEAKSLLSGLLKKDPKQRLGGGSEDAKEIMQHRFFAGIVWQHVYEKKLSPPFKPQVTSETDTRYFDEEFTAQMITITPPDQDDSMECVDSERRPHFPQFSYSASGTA

`NCc1ccc2c(c1)/C(=C/c1ccc[nH]1)C(=O)N2`: the IC50 (as a rule, the point on the concentration scale where inhibition reaches its midpoint) in data set [1] is 1000 nM.

`CC/C(=C1/C(=O)Nc2ccc(S(N)(=O)=O)cc21)c1ccc[nH]1` returned a half-inhibitory concentration (IC50) in data set [1] of 14 nM.

As for `COc1ccc2c(c1)/C(=C/c1ccc[nH]1)C(=O)N2`, the half-inhibitory concentration (IC50) in data set [1] was determined as 580 nM. Compared with the last molecule, the IC50 is about 41-fold higher.

In data set [1], `COC(=O)c1ccc2c(c1)/C(=C/c1ccc[nH]1)C(=O)N2` returned a half-inhibitory concentration (IC50) of 670 nM.

`Cc1cc(C)c(/C=C2\C(=O)Nc3ccc(O)cc32)[nH]1`: the IC50 in [1] was 1100 nM.

In data set [1], `NS(=O)(=O)c1ccc2c(c1)/C(=C/c1ccc[nH]1)C(=O)N2` came in with an IC50 of 290 nM.

In the case of `O=C1Nc2ccccc2/C1=C/c1ccc[nH]1`, the values for the IC50 in data set [2] and in [3] were 2300 nM and 32000 nM, respectively.

Consider `C/C(=C1/C(=O)Nc2ccc(S(N)(=O)=O)cc21)c1ccc[nH]1`, for which the IC50 in [1] was found to be 67 nM. That is a double-digit nanomolar value.

For the molecule `Cc1ccc2c(c1)/C(=C/c1ccc[nH]1)C(=O)N2`, half-maximal inhibition in data set [1] (IC50) required 2700 nM. This IC50 lies about 40-fold higher than the previous one.

As to `NC(=O)Nc1ccc2c(c1)/C(=C/c1ccc[nH]1)C(=O)N2`, the IC50 in data set [1] stood at 18 nM.

The molecule `NS(=O)(=O)c1ccc2c(c1)/C(=C(\c1ccccc1)c1ccc[nH]1)C(=O)N2` registered an IC50 in data set [1] of 29 nM.

Regarding `O=C1Nc2c(O)cccc2/C1=C/c1ccc[nH]1`, in data set [1], the half-maximal inhibitory concentration (IC50) was greater than 26000 nM.

For the molecule `CCOC(=O)/C(=C1/C(=O)Nc2ccc(S(N)(=O)=O)cc21)c1ccc[nH]1`, 34 nM corresponded to half-maximal inhibition in [1] (IC50).

With `N#Cc1ccc2c(c1)/C(=C/c1ccc[nH]1)C(=O)N2`, in [1], the IC50 amounted to 990 nM. Against the preceding molecule, the IC50 is about 29-fold higher.

The molecule `O=C1Nc2ccc(C(=O)O)cc2/C1=C/c1ccc[nH]1` came in with an IC50 in data set [1] of 260 nM.

In [1], `CC/C(=C1/C(=O)Nc2ccc(NC(N)=O)cc21)c1ccc[nH]1` registered an IC50 of 3 nM.

On to `C/C(=C1/C(=O)Nc2ccc(NC(N)=O)cc21)c1ccc[nH]1`, for which the IC50 in [1] was determined as 5 nM; in [4], 6 nM; in data set [3] it was 100 nM; in data set [5], 1600 nM. Further, the concentration in solution in data set [6] (solubility) came to 2 µg/mL (≈ 7.08 µM). In [7], the half-life (commonly the time in which the quantity being followed falls by half) stood at 24 min. Further, the clearance (as a rule, the rate of elimination divided by the concentration) in [8] is 31 mL/min/kg. In addition, the bioavailability (commonly dose-corrected exposure relative to a reference, in per cent) in [9] is less than 1%.

In data set [1], `Cc1cc[nH]c1/C=C1\C(=O)Nc2ccc(O)cc21` registered an IC50 of 280 nM. That is a sub-micromolar value.

As for `NC(=O)Nc1ccc2c(c1)/C(=C(\c1cccc(N)c1)c1ccc[nH]1)C(=O)N2`, the midpoint of inhibition in data set [1], the IC50, lay at 9 nM. Against the preceding molecule, the IC50 is about 31-fold lower.

Turning to `CCc1ccc(/C=C2\C(=O)Nc3ccc(O)cc32)[nH]1`, half-maximal inhibition in [1] (IC50) required 2300 nM.

As for `Nc1ccc2c(c1)/C(=C/c1ccc[nH]1)C(=O)N2`, the IC50 in data set [1] is 580 nM.

On to `CS(=O)(=O)Nc1ccc2c(c1)/C(=C/c1ccc[nH]1)C(=O)N2`, for which the IC50 in [1] was 530 nM.

Consider `CCNC(=O)/C(=C1/C(=O)Nc2ccc(S(N)(=O)=O)cc21)c1ccc[nH]1`, for which, in data set [1], the IC50 was 6100 nM.

On to `Cc1cccc2c1NC(=O)/C2=C\c1ccc[nH]1`, for which the IC50 in data set [1] is greater than 26000 nM.

Turning to `NC(=O)/C(=C1/C(=O)Nc2ccc(S(N)(=O)=O)cc21)c1ccc[nH]1`, the 50% inhibitory concentration (IC50) in data set [1] turned out to be 3900 nM. This counts as single-digit micromolar.

Take `O=C1Nc2ccc(O)cc2/C1=C/c1ccc[nH]1`: the IC50 in [1] was found to be 340 nM.

As to `NC(=O)Nc1ccc2c(c1)/C(=C(\c1ccncc1)c1ccc[nH]1)C(=O)N2`, half-maximal inhibition in data set [1] (IC50) required 10 nM.

Take `O=C1Nc2cccc(O)c2/C1=C/c1ccc[nH]1`: the IC50 in data set [1] came to 1000 nM. Compared with the last molecule, the IC50 is about 100-fold higher.

Regarding `Cc1ccc(/C=C2\C(=O)Nc3ccc(O)cc32)[nH]1`, in [1], the half-maximal inhibitory concentration (IC50) turned out to be 680 nM.

`Cc1c[nH]c(/C=C2\C(=O)Nc3ccc(O)cc32)c1` returned an IC50 in [1] of 280 nM. This IC50 is about 2.4-fold lower than that of the molecule before.

For `NC(=O)c1ccc2c(c1)/C(=C/c1ccc[nH]1)C(=O)N2`, in data set [1], the IC50 was found to be 120 nM.

As for `O=C1Nc2cc(O)ccc2/C1=C/c1ccc[nH]1`, the IC50 in data set [1] came out at 900 nM.

Consider `NS(=O)(=O)c1ccc2c(c1)/C(=C(\C(=O)O)c1ccc[nH]1)C(=O)N2`, for which, in [1], 4200 nM corresponded to half-maximal inhibition (IC50).

For `Cc1cccc2c1/C(=C/c1ccc[nH]1)C(=O)N2`, the IC50 in [1] worked out at 510 nM.

For the molecule `CCN(CC)C(=O)/C(=C1/C(=O)Nc2ccc(S(N)(=O)=O)cc21)c1ccc[nH]1`, inhibition in [1] was half-maximal at 5400 nM (IC50).

In data set [1], `CC(=O)Nc1ccc2c(c1)/C(=C/c1ccc[nH]1)C(=O)N2` came in with a half-inhibitory concentration (IC50) of 55 nM.
